# ChEMBL document CHEMBL4837245, “Discovery of VU6028418: A Highly Selective and Orally Bioavailable M4 Muscarinic Acetylcholine Receptor Antagonist” (ACS Med Chem Lett, 2021)
# Tests used:
# [1] = molecular target: Sigma non-opioid intracellular receptor 1 (Homo sapiens, UniProt Q99720); assay: Inhibition of human sigma1 receptor at 10 uM relative to control
# Rattus norvegicus = assay: Reversal of haloperidol-induced catalepsy in po dosed rat; assay type: functional, organism-based
# In short: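 Rat haloperidol-induced catalepsy model with oral test dosing at 0.3, 1 and 3 mg/kg alongside vehicle-treated controls. Read-out is latency to withdraw, also expressed as % reversal of catalepsy. Groups compared by ANOVA.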
# [2] = Oral bioavailability in Beagle dog at 3 mg/kg measured upto 24 hrs by LC-MS/MS analysis; assay type: ADME, organism-based, Canis lupus familiaris; conditions: in vivo
# In short: (§1)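 Single iv and oral (suspension) dosing; iv/po doses 1/10 mg/kg in SD rat, 1/3 mg/kg in CD-1 mouse and beagle dog. Plasma PK parameters are means from two to three animals per species.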
# [3] = molecular target: T1, Muscarinic acetylcholine receptor M2 (Homo sapiens, UniProt P08172); assay: Antagonist activity at human muscarinic M2 receptor expressed in CHO cells co-expressing Gqi5 assessed as inhibition of acetylcholine-induced calcium mobilization; assay type: functional, cell-based
# T1 sequence (P08172 whole entry): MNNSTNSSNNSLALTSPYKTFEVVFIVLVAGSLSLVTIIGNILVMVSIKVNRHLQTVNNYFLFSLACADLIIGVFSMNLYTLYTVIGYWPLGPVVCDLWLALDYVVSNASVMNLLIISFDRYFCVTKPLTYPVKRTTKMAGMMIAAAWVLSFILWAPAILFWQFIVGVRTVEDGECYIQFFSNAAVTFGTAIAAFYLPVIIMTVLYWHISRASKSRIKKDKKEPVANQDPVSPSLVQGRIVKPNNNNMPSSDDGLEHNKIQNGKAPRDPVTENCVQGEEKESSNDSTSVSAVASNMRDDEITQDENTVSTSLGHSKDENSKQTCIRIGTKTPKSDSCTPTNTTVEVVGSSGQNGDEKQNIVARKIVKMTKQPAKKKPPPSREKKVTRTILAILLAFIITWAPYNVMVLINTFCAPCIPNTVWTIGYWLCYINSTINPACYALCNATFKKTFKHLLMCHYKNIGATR
# In short: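 CHO cells stably transfected with the given human mAChR subtype. Compound added before an EC80 concentration of acetylcholine; antagonism read as calcium mobilization. One independent determination in triplicate.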
# [4] = Tmax in CD-1 mouse at 3 mg/kg, po measured upto 24 hrs by LC-MS/MS analysis; assay type: ADME, organism-based; conditions: in vivo
# In short: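 Pharmacokinetics in Sprague-Dawley rat, CD-1 mouse and beagle dog. Intravenous dose was 1 mg/kg in each species. Oral doses were given as a suspension: 10 mg/kg in rat, 3 mg/kg in mouse and dog. Each parameter is the mean of two to three animals.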
# Cytochrome P450 2C19 = Cytochrome P450 2C19 (Homo sapiens, UniProt P33261); assay: Time dependent inhibition of CYP2C19 (unknown origin); assay type: ADME
# Cytochrome P450 2C19, sequence (P33261 whole entry): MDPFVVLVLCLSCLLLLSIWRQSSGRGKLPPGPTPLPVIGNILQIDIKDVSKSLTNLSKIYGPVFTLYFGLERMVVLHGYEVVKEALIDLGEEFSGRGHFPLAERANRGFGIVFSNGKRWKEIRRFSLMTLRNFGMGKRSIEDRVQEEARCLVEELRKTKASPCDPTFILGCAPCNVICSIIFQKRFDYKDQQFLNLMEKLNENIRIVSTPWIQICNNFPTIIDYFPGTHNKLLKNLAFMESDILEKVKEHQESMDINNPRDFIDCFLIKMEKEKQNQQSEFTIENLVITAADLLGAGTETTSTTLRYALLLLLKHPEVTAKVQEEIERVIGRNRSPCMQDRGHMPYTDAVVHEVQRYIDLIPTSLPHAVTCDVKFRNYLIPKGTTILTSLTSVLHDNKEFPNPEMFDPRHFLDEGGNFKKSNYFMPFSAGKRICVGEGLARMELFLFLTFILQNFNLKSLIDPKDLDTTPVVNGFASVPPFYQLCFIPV
# Cytochrome P450 2D6 = Cytochrome P450 2D6 (Homo sapiens, UniProt P10635); assay: Time dependent inhibition of CYP2D6 (unknown origin); assay type: ADME
# Cytochrome P450 2D6, sequence (P10635 whole entry): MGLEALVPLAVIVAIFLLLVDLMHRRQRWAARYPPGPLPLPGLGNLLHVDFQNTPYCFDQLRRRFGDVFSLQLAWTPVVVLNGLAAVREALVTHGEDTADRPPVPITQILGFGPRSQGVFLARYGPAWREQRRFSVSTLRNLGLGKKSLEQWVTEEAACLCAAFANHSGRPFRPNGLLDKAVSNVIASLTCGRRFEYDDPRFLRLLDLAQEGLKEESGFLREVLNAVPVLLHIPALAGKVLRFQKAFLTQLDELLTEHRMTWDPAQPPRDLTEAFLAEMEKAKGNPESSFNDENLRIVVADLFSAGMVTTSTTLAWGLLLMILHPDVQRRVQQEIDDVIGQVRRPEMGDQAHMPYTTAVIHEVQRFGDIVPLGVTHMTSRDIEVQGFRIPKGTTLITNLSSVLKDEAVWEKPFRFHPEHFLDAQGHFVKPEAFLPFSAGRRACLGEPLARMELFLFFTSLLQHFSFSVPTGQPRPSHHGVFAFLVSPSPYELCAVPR
# [5] = Oral bioavailability in Sprague-Dawley rat at 10 mg/kg measured upto 24 hrs by LC-MS/MS analysis; assay type: ADME, organism-based; conditions: in vivo; in short: as §1
# Sigma non-opioid intracellular receptor 1, sequence (Q99720 whole entry): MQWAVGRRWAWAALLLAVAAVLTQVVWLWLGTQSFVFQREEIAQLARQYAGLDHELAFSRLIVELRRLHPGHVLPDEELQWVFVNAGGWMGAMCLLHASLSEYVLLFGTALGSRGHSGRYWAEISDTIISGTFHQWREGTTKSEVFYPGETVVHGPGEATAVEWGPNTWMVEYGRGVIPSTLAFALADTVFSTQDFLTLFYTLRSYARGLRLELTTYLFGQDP
compound,measurement,setting,value
Fc1cc(F)c(F)c(-c2ccc(N[C@H]3C[C@@H]4CN(CC5CCOCC5)C[C@@H]4C3)nn2)c1,inhibition,[1],101%
same,Activity,Rattus norvegicus,Dose-Dependent Effect
same,bioavailability,[2],86%
same,IC50,[3],3.5 µM
same,Tmax,[4],6.67 h
same,IC50,Cytochrome P450 2C19,> 100 µM
same,IC50,Cytochrome P450 2D6,> 100 µM
same,bioavailability,[5],≥ 100%
